Most compounds without a hit are left out; they make up all but 10% or so of the library.
WT yeast gro inh: growth inhibition of WT yeast, mitochondrial fusion screen; mitochondrial fusion phenotypic screen, WT strain; inhibition, % at 10 µM; actives 2.1% (n = 190,000); in the data active = inhibition above about 58%; tested in S. cerevisiae
Diaphorase act: counter-screen for diaphorase-based assays: diaphorase activators and chemical reducers; Diaphorase/resazurin coupled assay, resorufin fluorescence, 16 min; stronger effect = higher value; 1 = vehicle wells, 0 = NADH-free wells; activation factor at 20 µM; actives 0.005% (n = 190,000);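 active = diaphorase activity raised at least twofold by the compound at 20 µM; inactive = activation factor below 2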
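Material: bacterial diaphorase enzyme (C. kluyveri); amount: enzyme 0.07 U/mL final; reagent: NADH substrate 0.114 mM plus resazurin dye 0.1 mM, final; doses: single compound dose of 20 µM, 1% DMSO final; timing: 16 min enzyme reaction, ambient temperature; measured by: fluorescence of resorufin, 544 nm excitation, 590 nm emission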
Lmaj promast: Leishmania major promastigote growth inhibition | Leishmania major promastigotes, resazurin fluorescence viability | inhibition, % at 10 µM | actives 9% (n = 200,000) | AID 1063; in the data active = inhibition above about 50%;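 also: promastigotes grown with compound for 44 hours at 28 °C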
PMI activator: increases human mannose-6-phosphate isomerase activity | P34949 | purified human PMI, coupled resazurin fluorescence, 20 min; stronger effect = higher value; 1 = vehicle control, 0 substrate-free wells | activation factor at 20 µM | actives 0.005% (n = 190,000);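 active = activation factor of 2 or more at 20 µM, relative to plate controls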
Target sequence (P34949 whole entry, looked up): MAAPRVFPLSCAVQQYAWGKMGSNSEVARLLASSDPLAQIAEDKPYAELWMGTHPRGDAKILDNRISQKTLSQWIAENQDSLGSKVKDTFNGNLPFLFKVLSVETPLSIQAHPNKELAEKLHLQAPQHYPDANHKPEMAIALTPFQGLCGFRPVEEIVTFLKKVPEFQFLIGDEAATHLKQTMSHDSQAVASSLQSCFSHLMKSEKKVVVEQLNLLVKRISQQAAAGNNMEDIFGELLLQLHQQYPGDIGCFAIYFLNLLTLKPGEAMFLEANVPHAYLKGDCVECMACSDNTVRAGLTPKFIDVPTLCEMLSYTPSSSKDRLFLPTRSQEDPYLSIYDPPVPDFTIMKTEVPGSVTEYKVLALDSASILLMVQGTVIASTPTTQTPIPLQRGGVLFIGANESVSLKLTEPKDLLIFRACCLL
PMI act hi M6P: increases human PMI activity with near-saturating mannose 6-phosphate | coupled PMI enzyme assay, resazurin fluorescence, 20 min; stronger effect = higher value; 1 = untreated enzyme, 0 = substrate-free blank | AID 1216 | activation factor at 20 µM | P34949 | actives 0.34% (n = 190,000);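 active = activation factor of 2 or more at 20 µM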
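test system = human PMI in coupled enzyme assay | medium = HEPES-buffered pH 7.4 with magnesium and detergent | also added = 1.0 mM mannose-6-phosphate substrate with 0.22 mM NADP+ | compound = 20 µM single dose | times = 20 min incubation at room temperature | measured by = resorufin fluorescence (Ex 544/Em 590 nm) from resazurin via diaphorase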
Numbers without * were called inactive; . = not tested or not shown.

SMILES	WT yeast gro inh	Diaphorase act	Lmaj promast	PMI activator	PMI act hi M6P
O=S(=O)(c1ccc2ccccc2c1)N1CCN(C(=S)Nc2ccc(F)c(Cl)c2)CC1	0	0.9	90*	0.9	0.9
COC(=O)c1c(NC(=O)C2CC(=O)NN2Cc2ccccc2)sc(C)c1C (stereo not given)	1	0.8	100*	0.8	0.8
CCCCC(=Nc1ccc(N)cc1)C1=C(O)C(C(=O)OC)C(C)(C)CC1=O (stereo not given)	15	0.8	68*	0.8	0.8
Cc1ccc(S(=O)(=O)N2CCC(C(=O)NNS(=O)(=O)c3ccc(Cl)cc3)CC2)cc1	-19	1.1	-5	1	1
Cc1cccc2cc(CN(CC3CCCO3)C(=O)NC3CCCCC3)c(=O)[nH]c12 (stereo not given)	5	0.9	7	1	1
O=C(Oc1c(CN2CCOCC2)cc(Cl)c2cccnc12)c1cccs1	6	1	100*	0.8	0.4
CCCN(CCC)CCCNC(=S)Nc1ccc2nc(N3CCCC3)cc(C)c2c1	-6	1.4	87*	0.9	0.9
COc1ccc(Nc2nnc(-c3ccc(O)cc3)c3ccccc23)cc1C(N)=O	9	1.1	-3	0.9	1
C/C(=N\NC(=O)CN(c1ccccc1Br)S(C)(=O)=O)c1ccc2c(c1)OCCO2	3	0.8	51*	1	1
C=CCn1c(C)c(C(C)=O)c(N2CCN(C(c3ccccc3)c3ccccc3)CC2)nc1=S	72*	0.7	18	1	1
COc1ccc(Nc2nc(N3CCCCC3)nc(N3CCCCC3)n2)c(OC)c1	.	1	.	1	1
N=c1c2c(n(Cc3ccc(Br)cc3)c3c1CCC3)CCCC2	58*	0.9	100*	1.1	1
COC(=O)c1ccc(COc2cc(O)c3c(c2)OC(C)(C)CC3=O)cc1	4	1	3	0.9	1
CC1CCCN(CCOc2ccc(Br)cc2)C1 (stereo not given)	-8	1	51*	1.1	1.2
S=C(Nc1ccc(Br)cc1Cl)Nn1cnnc1	8	0.8	-8	0.7	0.9
O=C(CCCc1ccccc1)Nc1cccnc1	-2	0.8	-2	0.9	0.9
c1ccc(OCCCN2CCCC2)cc1	-9	1.1	0	1.1	1.1
S=C(NCc1ccco1)N/N=C/c1ccccc1Cl	-7	0.8	-8	1	0.9
CC1N(O)C(c2ccc(Cl)cc2Cl)N(O)C1(C)C (stereo not given)	6	1	-9	1.8	2*
COc1ccccc1Nc1nc2ccccc2[nH]1	11	0.8	17	0.9	0.6
CCCC(=O)OCCNc1cc(SCc2ccco2)c2nonc2c1[N+](=O)[O-]	18	0.3	16	0.7	0.6
O=C(NCCN1CCOCC1)c1ccc([N+](=O)[O-])cc1[N+](=O)[O-]	-11	0.9	71*	1	1
CC1CC(C)CN(CCC(=O)Nc2cccc(Cl)c2)C1 (stereo not given)	9	1	83*	1	1
C/C(=N\NC(=O)c1cccc(Cl)c1)c1cccc(NC(=O)c2ccco2)c1	1	0.9	32	1	0.9
O=C(O)c1cn(Cc2ccccc2)nc1-c1cccnc1	1	1	2	1.1	1.2
SMILES	WT yeast gro inh	Diaphorase act	Lmaj promast	PMI activator	PMI act hi M6P
COc1ccc(/C=N/NC(=O)c2cccc(OC(F)(F)C(F)F)c2)cc1O	-2	0.9	-7	1	1
O=C(CC12CC3CC(CC(C3)C1)C2)N/N=C/c1ccc([N+](=O)[O-])o1	22	0.9	99*	1	1
COCCNC(=O)c1cc2cc(Cl)cc(Cl)c2oc1=O	-11	1	-6	1	1.1
CNc1ccc(/C=C(\C#N)c2ccccn2)cc1[N+](=O)[O-]	2	1	0	1.1	1
CCOC(=O)c1sc2ccccc2c1OC(=O)c1ccccc1	.	0.8	-8	0.9	0.9
N#Cc1cc([N+](=O)[O-])cnc1N(CCO)CCO	-13	0.9	1	0.9	0.8
COc1ccccc1N1CCN(C(CNS(=O)(=O)c2ccc(C)cc2)c2cccnc2)CC1 (stereo not given)	-14	0.8	96*	0.9	0.9
CC1=C(C(=O)OC(C)C)C(c2cccnc2)C2=C(CC(C)(C)CC2=O)N1 (stereo not given)	-3	1	92*	1.1	1
Cc1ccc(C)c(SCC(=O)Nc2cc(C)nn2-c2ccc(F)cc2)c1	19	0.9	0	1	1.1
Cc1nc(NC(=O)c2csc3ccccc23)sc1C	13	0.9	60*	1	1
OCCC1CN(Cc2nc3ccccc3s2)CCN1CCc1ccccc1 (stereo not given)	4	0.9	84*	1	1
C=CCN(CC=C)CCOc1ccccc1	-13	0.8	54*	1	0.9
c1ccc(Cn2nnnc2C(c2cccs2)N2CCc3ccccc3C2)cc1 (stereo not given)	41	0.9	51*	1	1.1
O=C(O)c1ccc(N/N=C/c2ccc(OC(=O)c3ccccc3Cl)cc2)cc1	-11	0.8	-20	1.3	1.3
CCOc1cc(/C=N/NC(=O)c2cc(-c3cccnc3)nc3ccccc23)ccc1O	-4	0.9	0	1	0.9
O=C(CN1CCCCC1)Nc1ccc(Br)cc1[N+](=O)[O-]	11	0.9	-1	0.9	1
Cc1ccc(OCC(O)CNC(=O)c2ccccc2C(=O)O)cc1 (stereo not given)	12	0.9	-7	1	1
CC(=O)Nc1ccc(N2CCN(Cc3ccccc3F)CC2)cc1	-7	0.8	50*	0.9	0.9
Cc1ccc2c(c1)cc(CN(CCc1ccccc1)C(=O)N1CCOCC1)c1nnnn12	13	0.8	13	0.9	1
CCC(Sc1nc(-c2ccccc2)c(C#N)c(=O)[nH]1)C(=O)Nc1nnc(C)s1 (stereo not given)	19	1	-18	0.9	1.1
Cc1ccc(-n2c(N)c(C(=O)Nc3c(C)n(C)n(-c4ccccc4)c3=O)c3nc4ccccc4nc32)cc1	20	0.7	60*	0.8	0.8
Cc1ccc(NCc2nc3ccccc3n2C)cc1	11	1	5	0.8	0.9
CC/C(=N\NC(=O)c1ccncc1)C12CC3CC(CC(C3)C1)C2	-10	1	89*	1.1	1.2
O=C(N/N=C/c1cccc([N+](=O)[O-])c1)c1cnccn1	-9	0.8	2	1	0.9
CCCOc1ccc(CN(CCC#N)C(=S)NC(=O)c2ccccc2)cc1	73	0.8	85*	0.9	0.9
CCOc1ccc(NC(=S)N(CCc2c(C)[nH]c3ccc(C)cc23)Cc2ccncc2)cc1	29	0.8	70*	1.1	0.9
